Screening results as filed in PubChem.
UCH37 inh: inhibitors of human UCH37 deubiquitinase, primary screen, biochemical, Ub-AMC cleavage, fluorescence; Ubiquitin carboxyl-terminal hydrolase isozyme L5 (Homo sapiens), Q9Y5K5; purified proteasome/UCH37; inhibition, % (concentration not given with the values); 0.33% of 330,000 active; AID 588478, 2011;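 active = mean inhibition over replicate wells above about 20%, limit read from the data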;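 note: 0% = compound-free wells with enzyme and 100% = wells lacking proteasome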
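Assay system: Proteasome-bound UCH37. Buffer or medium: pH 7.4 Tris-HCl (50 mM) with ovalbumin, ATP-MgCl2, DTT. Incubation: 30 min preincubation with enzyme, 25 min cleavage at room temperature. Measured by: fluorescence, ex 355 nm, em 460 nm. Read-out basis: percent inhibition. Control set: wells without proteasome as full block, compound-free enzyme plus substrate as uninhibited.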
SENP8 block-1: human SENP8 protease inhibitors, primary screen, biochemical, fluorescence, Nedd8 protein substrate, uHTS | Sentrin-specific protease 8 (Homo sapiens), Q96LD8 | recombinant SENP8 | inhibition, % at 20 µM | 0.64% of 360,000 active; in the data active = inhibition mostly above about 40%, no sharp cut-off; inactive = mostly below about 27%
SENP8 block-2: SENP8 protease inhibitors, primary screen, biochemical, luminescence | Sentrin-specific protease 8 (Homo sapiens), Q96LD8 | purified SENP8, Z-RLRGG-aminoluciferin cleavage | inhibition, % at 10 µM | 1.2% of 330,000 active; in the data active = inhibition above about 50%
SENP7 block: SENP7 protease inhibitors, primary screen, biochemical, luminescence, uHTS; inhibition, % at 5 µM; 1.5% of 330,000 active; Sentrin-specific protease 7 (Homo sapiens), Q9BQF6; recombinant SENP7, Z-RLRGG-aminoluciferin luminescence, 40 min;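 active = inhibition above about 50% at the single test dose, limit read from the data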;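 note: plate controls were DMSO with enzyme for no effect and no enzyme buffer wells for full effect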
Target sequence (Q9BQF6 706-1050 limits assumed): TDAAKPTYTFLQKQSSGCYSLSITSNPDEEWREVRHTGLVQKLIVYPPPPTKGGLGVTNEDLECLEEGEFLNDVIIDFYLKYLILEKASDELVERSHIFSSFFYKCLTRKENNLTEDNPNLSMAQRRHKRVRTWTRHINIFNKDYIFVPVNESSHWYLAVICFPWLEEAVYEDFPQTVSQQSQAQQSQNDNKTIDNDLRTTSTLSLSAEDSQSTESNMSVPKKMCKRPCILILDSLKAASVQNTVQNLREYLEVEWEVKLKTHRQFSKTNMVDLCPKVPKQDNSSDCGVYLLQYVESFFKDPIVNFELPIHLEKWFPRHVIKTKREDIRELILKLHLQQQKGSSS
SENP1 FRET inh: human SENP1 catalytic domain inhibitors, primary screen, biochemical, FRET, uHTS | 0.21% of 360,000 active | inhibition, % at 10 µM | Sentrin-specific protease 1 (Homo sapiens), Q9P0U3 | recombinant SENP1 catalytic domain, CyPet-SUMO1-YPet FRET cleavage | AID 624204, 2012;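 active = inhibition at least 30% at 10 µM, raw YFP signal under a set limit, fluorescence ratio 0.5 to 1.5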;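 note: 0% = enzyme with DMSO and 100% = no enzyme wells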
Target sequence (Q9P0U3 419-644 limits assumed): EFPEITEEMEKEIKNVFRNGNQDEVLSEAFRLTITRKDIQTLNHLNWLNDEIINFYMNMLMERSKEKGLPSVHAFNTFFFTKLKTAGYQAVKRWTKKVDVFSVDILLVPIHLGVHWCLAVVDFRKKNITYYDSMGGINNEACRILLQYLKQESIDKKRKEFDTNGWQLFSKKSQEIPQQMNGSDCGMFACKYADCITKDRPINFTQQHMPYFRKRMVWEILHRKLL
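System: Recombinant human SENP1 catalytic domain, His6-tagged | Incubation: Enzyme reaction for 50 min at room temperature, dark | Medium: Tris pH 8 with BME, BSA, NP40 and catalase | Also added: 25 nM SUMO1 FRET substrate | Compound: 10 µM single point, 0.5% DMSO | Measured by: FRET fluorescence in CFP and YFP emission channels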
SENP6 inh: SENP6 protease inhibitors, primary screen, biochemical, luminescence, uHTS; 1.8% of 330,000 active; AID 2599, 2010; Recombinant SENP6 catalytic domain, aminoluciferin luminescence; Sentrin-specific protease 6 (Homo sapiens), Q9GZR1; inhibition, % at 10 µM;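 active = inhibition above about 50% at the single tested dose, limit read from the data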;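 note: plate controls were DMSO wells with enzyme for no effect and DMSO wells lacking enzyme for full effect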
SENP8 conf: SENP8 protease inhibitors, retest, confirmation, biochemical, luminescence, single concentration. 40% of 6,200 active. inhibition, % at 12.5 µM. shares compounds with SENP7 block. Recombinant SENP8, Z-RLRGG-aminoluciferin luminescence, 60 min;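 active = mean inhibition across replicates above about 50%, limit read from the data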
SENP6 conf: SENP6 protease inhibitors, confirmation, biochemical, luminescence, single concentration; recombinant SENP6, Z-RLRGG-aminoluciferin luminescence; 58% of 6,200 active; AID 488915, 2010; shares compounds with SENP7 block; inhibition, % at 12.5 µM
SENP7 conf: SENP7 protease inhibitors, retest, confirmation, biochemical, luminescence, single concentration | shares compounds with SENP7 block | recombinant SENP7, Z-RLRGG-aminoluciferin luminescence, 40 min | inhibition, % at 12.5 µM | 69% of 6,200 active | AID 488917, 2010
Casp3 select: caspase-3 protease inhibitors, confirmation, selectivity assay for SENP inhibitor project, biochemical, single concentration | shares compounds with SENP7 block | purified caspase-3, Z-DEVD-aminoluciferin luminescence, 60 min | inhibition, % at 12.5 µM | 60% of 6,200 active | AID 488918, 2010;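 active = mean inhibition above about 50%, limit read from the data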;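 note: plate controls were enzyme with DMSO for no effect and wells without caspase-3 for full effect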
Luc interf: luminescence interference (SENP counter-screen); 39% of 6,200 active; Pre-incubated SENP8/Z-RLRGG-aminoluciferin, luciferase luminescence interference; inhibition, % at 12.5 µM; AID 488919; shares compounds with SENP7 block;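 active = mean inhibition above about 50% when retested at one dose, limit read from the data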;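 note: plate controls were DMSO wells with completed reaction for no effect and substrate without enzyme for full effect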
Numbers without * were called inactive. An excerpt weighted towards active compounds, which were near 2.6% of everything screened.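 Rule for the calls, unless noted: active = mean inhibition above about 50% in the one-dose retest (limit read from the data); inactive = the rest.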

Results for CN(C)c1ccc(C2NC(=O)c3ccccc3N2)cc1 (stereo not drawn) ?
UCH37 inh: 3; SENP8 block-1: -272; SENP8 block-2: 87*; SENP7 block: 93*; SENP1 FRET inh: 0; SENP6 inh: 91*; SENP8 conf: 13; SENP6 conf: 6; SENP7 conf: 2; Casp3 select: 13; Luc interf: 15

How did COc1cccc(-c2ccc(SCc3ccccn3)nn2)c1 do in these assays?
UCH37 inh: 4; SENP8 block-1: 18; SENP8 block-2: 59*; SENP7 block: 80*; SENP1 FRET inh: 0; SENP6 inh: 2; SENP8 conf: 75*; SENP6 conf: 67*; SENP7 conf: 92*; Casp3 select: 86*; Luc interf: 78*

What do the screens show for `c1ccc(CCc2ccccc2-c2nc(-c3ccccn3)no2)cc1`?
UCH37 inh: -1; SENP8 block-1: 7; SENP8 block-2: -2; SENP7 block: 4; SENP1 FRET inh: -3; SENP6 inh: -1

What do the screens show for `COc1ccc2nc(-c3ccccn3)[nH]c2c1`?
UCH37 inh: -31; SENP8 block-1: -412; SENP8 block-2: 59*; SENP7 block: 82*; SENP1 FRET inh: -2; SENP6 inh: 77*; SENP8 conf: 78*; SENP6 conf: 73*; SENP7 conf: 93*; Casp3 select: 89*; Luc interf: 73*

Results for Cc1ccc(NC(CC(=O)c2ccccc2)C(=O)O)cc1Cl (stereo not drawn) ?
UCH37 inh: 2; SENP8 block-1: -34; SENP8 block-2: 74*; SENP7 block: 65*; SENP1 FRET inh: -13; SENP6 inh: -8; SENP8 conf: -12; SENP6 conf: 8; SENP7 conf: 18; Casp3 select: 36; Luc interf: 19

What do the screens show for `Cc1ccc2c(c1)c(=O)c1c3n2CCN(C(=O)CCl)C3CC1` (stereo not drawn)?
UCH37 inh: 4; SENP8 block-1: -179; SENP8 block-2: 27; SENP7 block: 31; SENP1 FRET inh: -17; SENP6 inh: 50*; SENP8 conf: 24; SENP6 conf: 60*; SENP7 conf: 17; Casp3 select: 5; Luc interf: -4

Results for CC(CC(=O)Nc1c(C)cc(C)cc1C)=NNC(=O)OC(C)(C)C ?
UCH37 inh: 0

How did NC(N)=NN=Cc1ccccc1OC(F)F do in these assays?
UCH37 inh: 8

Results for COc1cc(/C=C/c2ccc3cccc(O)c3n2)cc(OC)c1OC ?
UCH37 inh: 1; SENP8 block-1: -146; SENP8 block-2: -4; SENP7 block: -8; SENP1 FRET inh: -3; SENP6 inh: 2

What do the screens show for `O=C(COC(=O)c1cccnc1Cl)c1ccc(Cl)s1`?
UCH37 inh: 1; SENP8 block-1: 11; SENP8 block-2: 42; SENP7 block: 76*; SENP1 FRET inh: 3; SENP6 inh: 56*; SENP8 conf: 67*; SENP6 conf: 63*; SENP7 conf: 88*; Casp3 select: 80*; Luc interf: 76*

How did CC1=NN(C(N)=S)C(=O)C1N=Nc1cccc(Cl)c1 (stereo not drawn) do in these assays?
UCH37 inh: 8; SENP8 block-1: 12; SENP8 block-2: 85*; SENP7 block: 66*; SENP1 FRET inh: 1; SENP6 inh: 92*; SENP8 conf: 37; SENP6 conf: 90*; SENP7 conf: 100*; Casp3 select: 90*; Luc interf: 88*

Results for Fc1ccc(-c2nnc(Cc3nnc(-c4ccc(F)cc4)o3)o2)cc1 ?
UCH37 inh: 1; SENP8 block-1: 1; SENP8 block-2: -3; SENP7 block: 0; SENP1 FRET inh: -2; SENP6 inh: -4

What do the screens show for `C(=CC=Nc1ccccc1)C=CNc1ccccc1`?
UCH37 inh: -2

What do the screens show for `COc1ccc(C(=O)Nc2nc3ccccc3s2)cc1`?
UCH37 inh: 0; SENP8 block-1: -28; SENP8 block-2: 89*; SENP7 block: 93*; SENP1 FRET inh: 4; SENP6 inh: 96*; SENP8 conf: -9; SENP6 conf: 94*; SENP7 conf: 101*; Casp3 select: 88*; Luc interf: 85*

How did Cc1ccc(-c2csc(C(C#N)=C3CCCC3)n2)cc1 do in these assays?
UCH37 inh: 4; SENP8 block-1: 16; SENP8 block-2: -8; SENP7 block: 5; SENP1 FRET inh: 0; SENP6 inh: 5

How did O=[N+]([O-])c1ccc(O)c(C2=NNC(c3ccccc3F)C2)c1 (stereo not drawn) do in these assays?
UCH37 inh: 2; SENP8 block-1: 22; SENP8 block-2: 85*; SENP7 block: 39; SENP1 FRET inh: 10; SENP6 inh: -16; SENP8 conf: -4; SENP6 conf: 86*; SENP7 conf: 97*; Casp3 select: 38; Luc interf: 50*

How did O=C(O)CCC(=NNc1ccc([N+](=O)[O-])cc1S(=O)(=O)N1CCOCC1)c1cccs1 do in these assays?
UCH37 inh: 8

Results for CCCOc1ccc2[nH]c(C(=O)NN=Cc3cc(OC)c(OC)c(OC)c3)cc2c1 ?
UCH37 inh: -64

How did Cc1cccc(/C=C/C(=O)c2ccc(N3CCOCC3)cc2)c1 do in these assays?
UCH37 inh: 2; SENP8 block-2: 84*; SENP7 block: 92*; SENP6 inh: 89*; SENP8 conf: 30; SENP6 conf: 34; SENP7 conf: 35; Casp3 select: 55*; Luc interf: 80*
